From PubChem
Most compounds without a hit are left out; they make up all but 3.1% or so of the library.
GPR7 antagonist: human neuropeptides B/W receptor 1 antagonism. P48145. GPR7-expressing cells, fluorescence antagonist assay. inhibition, % at 4.4 µM. hit rate 1.1% among 290,000. AID 1861; in the data active = inhibition above about 16%, passing the limit was not always enough;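 also: cells stimulated with the agonist NPW; 0% = agonist with vehicle and 100% = vehicle without agonist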
OX1R antag-1: antagonists of human orexin 1 receptor (OX1R) | O43613 | OX1R-expressing cells, FRET antagonist read-out | inhibition, % at 6.6 µM | hit rate 1.8% among 330,000 | AID 485270; in the data active = inhibition mostly above about 38%, no sharp cut-off; inactive = mostly below about 40%;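 also: 0% = agonist challenge alone and 100% = reference antagonist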
Target sequence (O43613 whole entry, looked up): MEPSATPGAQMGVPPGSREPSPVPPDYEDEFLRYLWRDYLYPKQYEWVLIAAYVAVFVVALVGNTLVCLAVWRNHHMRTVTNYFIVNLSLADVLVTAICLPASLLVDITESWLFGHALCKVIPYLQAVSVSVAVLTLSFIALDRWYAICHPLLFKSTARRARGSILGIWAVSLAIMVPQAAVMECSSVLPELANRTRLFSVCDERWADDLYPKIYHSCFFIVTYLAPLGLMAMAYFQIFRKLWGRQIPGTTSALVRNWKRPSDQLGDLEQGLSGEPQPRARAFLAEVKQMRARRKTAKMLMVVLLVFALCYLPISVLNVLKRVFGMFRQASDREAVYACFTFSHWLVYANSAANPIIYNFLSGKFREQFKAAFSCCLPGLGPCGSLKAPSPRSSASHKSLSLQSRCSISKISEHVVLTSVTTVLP
OX1R antag-2: blocks the human orexin 1 receptor | O43613 | CHO/OX1R cells, Fluo-8 calcium fluorescence, orexin A | inhibition, % at 5 µM | hit rate 0.43% among 330,000 | AID 434989;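 active = inhibition above its plate's threshold, mean inhibition of all tested compounds on the plate plus 3 SD, cut at about 37% in these data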;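 also: 0% = orexin A challenge wells and 100% = SB-334867-A antagonist wells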
CHO parental Ca: counter-screen: ATP calcium response change in parental CHO cells; parental CHO-K1, ATP-induced calcium, Fluo-8 fluorescence; inhibition, % at 5.6 µM; hit rate 0.63% among 330,000;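 active = inhibition above that plate's mean sample inhibition plus 3 SD, cut at about 26% in these data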;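 also: 0% = ATP-challenged DMSO wells and 100% = DMSO wells without ATP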
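Assay system: parental CHO cells; Read-out basis: percent inhibition of ATP-evoked calcium rise, normalized to controls; Benchmarks: ATP and no-ATP DMSO wells; Compound dosing: single nominal dose of 5.6 µM per compound; Signal: Fluo-8 calcium dye fluorescence; Also added: ATP as calcium-mobilizing challenge; Repeats: singlicate.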
GalR3 antagonist: antagonists of human GalR3 | HEK293 GalR3-CNG cAMP membrane potential fluorescence; galR3 body fused to GalR1 C-terminus | inhibition, % at 3 µM | hit rate 0.44% among 360,000;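 active = inhibition above the screen-wide average plus 3 SD, cut at about 13% in these data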;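 also: forskolin and galanin both at EC90 stimulate the cells; cAMP rise reported by CNG channel membrane potential dye signal; 0% = forskolin plus galanin with DMSO and 100% = forskolin alone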
GalR3 conf: confirmation of human galanin receptor 3 antagonists. shares compounds with GalR3 antagonist. HEK293 GalR3 CNG cAMP biosensor, membrane potential fluorescence; galR3 fused to GalR1 carboxy tail; challenged with forskolin and galanin at EC90. inhibition, % at 3 µM. hit rate 59% among 1,600;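 active = inhibition above the primary screen's cutoff, the mean inhibition of all screened compounds plus 3 SD, cut at about 13% in these data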;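 also: 0% = forskolin plus galanin and 100% = forskolin alone with DMSO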
HEK-CNG parental: counter-screen for GalR3 antagonists: nonspecific agonists in parental HEK-CNG cells; shares compounds with GalR3 antagonist; HEK293-CNG parental cells, cAMP membrane potential fluorescence; normalised: DMSO wells 0%, forskolin wells 100%; activation, % at 3 µM; hit rate 10% among 1,600; AID 652268; in the data active = activation above about 1.3%
* marks the source's active call; other numbers are inactive results; x = no result given.

SMILES	GPR7 antagonist	OX1R antag-1	OX1R antag-2	CHO parental Ca	GalR3 antagonist	GalR3 conf	HEK-CNG parental
COC(=O)C1=C[C@@H](C(=O)OC)[C@@H]2C3=C(C(=O)[C@]2(CC(C)C)NC(=O)c2ccccc2)[C@H](C)n2c(=O)n(-c4ccccc4)c(=O)n2[C@@H]3C1	x	25	-22	-19	14*	2	0
CCCCNc1c(-c2ccc(SC3CCCCC3)c(OC)c2)nc2ccc(C)cn12	x	14	21	25	-6	x	x
COc1ccc(Cl)cc1NC(=O)CN(C)C(=O)c1ccc(COc2ccccc2)cc1	x	17	-22	-14	-4	x	x
COc1ccc(C=O)c2[nH]c3c(Cl)ncnc3c12	-24	x	x	x	14*	29*	0
COc1ccc(CCNC(=O)Cn2nc(C)c3c(C)n(-c4ccccc4)nc3c2=O)c(OC)c1	-9	11	-40	-36	3	x	x
COc1cccc(/C=N/NC(=O)c2cc3c(OC)cccc3[nH]2)c1O	-6	29	-15	-2	-6	x	x
CCOC(=O)c1cn(Cc2ccc(Br)cc2)nn1	-2	5	-14	-5	3	x	x
CC1CC(=O)NN=C1c1ccc(NCCO)c([N+](=O)[O-])c1 (centres undefined)	-9	59*	4	-11	64*	71*	0
COc1ccc2oc(C)c(C(=O)Cn3ccnc3)c2c1	-10	27	-8	-9	15*	1	0
CCc1nc2ccc(C(=O)N(CC)CC(=O)Nc3c(F)cccc3F)cc2nc1CC	x	-4	-11	-19	-6	x	x
C[C@H]1CN([C@@H](C)CO)C(=O)c2cc(C#CC3CCCC3)cnc2O[C@H]1CN(C)C(=O)Cc1ccccn1	x	x	x	x	-6	x	x
COc1ccccc1NC(=O)c1ccccc1C(=O)N(C)Cc1ccccc1	x	7	3	-6	-8	x	x
CCn1c(=O)c(=O)[nH]c2cc(C(=O)N3CCN(Cc4ccc5c(c4)OCO5)CC3)ccc21	20	5	4	-6	-1	x	x
COc1ccccc1CCNC(=O)C(=O)NCC1OCCN1S(=O)(=O)c1ccc2c(c1)OCCO2 (centres undefined)	-8	31	-2	-3	14*	7	0
CC1CC(C)CN(CC(=O)Nc2cc(S(=O)(=O)N3CCOCC3)ccc2N2CCCC2)C1 (centres undefined)	x	3	-29	-17	-9	x	x
Cc1ccc(OCC(=O)OCC(=O)Nc2sccc2C(N)=O)cc1C	-5	10	21	11	27*	3	0
C/C=C/C(=O)Nc1cccc(C2=NOC3(C2)C[C@@H](C(N)=O)N(C(=O)c2cc([N+](=O)[O-])cc([N+](=O)[O-])c2C)C3)c1 (some centres undefined)	x	22	-4	4	13*	1	0
CC1CCCC12NC(=O)NC2=O (centres undefined)	x	x	x	x	-4	x	x
Cc1ccc2nc3c(cc2c1)CN(Cc1ccco1)C(=NCC1CCCO1)S3 (centres undefined)	-1	13	-26	-8	-1	x	x
CCCC[n+]1ccn(-c2nc3ccccc3nc2[N-]S(=O)(=O)c2cccs2)c1	-10	10	-7	-14	-2	x	x
C/C(=N\NC(=O)c1ccc(Cl)cc1)c1ccc2[nH]ccc2c1	-6	-6	-6	-3	-11	x	x
O=C(Cn1nc(-c2ccccc2)c2ccccc2c1=O)Nc1ccc(O)cc1	5	8	-10	4	14*	1	-1
COC(=O)c1ccc(NC(=O)c2ccc3nsnc3c2)cc1	-9	12	-18	-3	-4	x	x
Cc1oc(-c2ccccc2F)nc1CS(=O)CC(=O)NC1CCCC1 (centres undefined)	-18	3	-13	-16	-5	x	x
CN(C)C(CNC(=O)c1ccc(Cl)c(S(=O)(=O)N2CCCCCC2)c1)c1ccccc1 (centres undefined)	x	14	20	-14	71*	88*	1.3*
SMILES	GPR7 antagonist	OX1R antag-1	OX1R antag-2	CHO parental Ca	GalR3 antagonist	GalR3 conf	HEK-CNG parental
COc1ccc(OC)c(CCNC(=O)Cn2nc(C)c3c(C)n(-c4ccc(C)cc4)nc3c2=O)c1	-4	13	-19	-22	33*	98*	0
COc1cccc(-c2ccc(-c3noc(-c4cccs4)n3)c(OC)n2)c1	0	12	-20	-10	15*	13*	1
Cc1onc(-c2ccccc2Cl)c1C(=O)NNC(=O)c1cccc(F)c1	-4	15	-9	-19	13*	15*	0
CCOc1cc(C(=O)Nc2cccc3ncccc23)cc(OCC)c1OCC	-1	9	-27	-17	-7	x	x
CCCCc1c(C)nc(Nc2ccc(OC)cc2)[nH]c1=O	-2	-2	-13	0	28*	-2	0
Cc1ccc(S(=O)(=O)NCc2ccncc2)cc1	-5	30	17	21	22*	74*	0
Cc1onc(-c2ccccc2)c1-c1nc2ccccc2c(=O)o1	-5	10	-11	-3	16*	13*	2.0*
CCN1C(=O)/C(=C2/Sc3ccccc3N2CC)S/C1=N\c1ncn[nH]1	-13	65	-15	-11	18*	11	0
Cc1csc2ncnc(NCCc3ccccn3)c12	-5	26	2	7	97*	84*	0
COc1ccc(CCN2Cc3c(N)cccc3C2=O)cc1OC	-3	-5	-7	-4	-10	x	x
CCC(=O)OCCNc1cc(Sc2nc3ccccc3[nH]2)c2nonc2c1[N+](=O)[O-]	15	93*	30	61*	35*	32*	0
CCOC(=O)N1CCN(S(=O)(=O)c2ccc(NC(C)=O)cc2)CC1	-10	2	-17	1	-10	x	x
COc1ccc(Cl)cc1C(=O)Nc1ccc(NC(C)=O)cc1	-5	29	3	0	3	x	x
O=C(/C=N/O)Nc1ccc2sc3ccccc3c2c1	2	35	3	-9	-5	x	x
COCCCNC(=S)N1CCN(c2nc(-c3ccc(Cl)cc3)cs2)CC1	x	x	x	x	-7	x	x
COc1ccc(-[n+]2c(C)cc(/C=C3\Sc4ccccc4N3C)cc2C)cc1	31*	56*	31	46*	82*	103*	-1
COc1ccc(-c2nnn(CC(=O)N(CC(=O)NC3CCCC3)Cc3ccco3)n2)cc1OC	-6	3	-21	-8	21*	14*	0
